From paper PMC6358270 (Toxicological Sciences, 2018)
“Also recorded” adds a separate entry of the source. Like-named read-outs stand apart in the source and are kept apart here.

Legend:
[1] = target: human BSEP ABC transporter (Homo sapiens, UniProt O95342); experiment: BSEP vesicular transport inhibition Ki determination assay; assay type: biochemical
How it was run: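 Inside-out membrane vesicles expressing BSEP. Transporter-specific taurocholate accumulation was measured across a range of test compound concentrations.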

[2] = target: T1, human NTCP (Homo sapiens, UniProt Q14973); experiment: NTCP uptake transporter inhibition Ki determination in CHO cells; assay type: cell-based; details: based on alpha >> 1, increasing Km, nearly constant Vmax
T1 sequence (Q14973 1-349): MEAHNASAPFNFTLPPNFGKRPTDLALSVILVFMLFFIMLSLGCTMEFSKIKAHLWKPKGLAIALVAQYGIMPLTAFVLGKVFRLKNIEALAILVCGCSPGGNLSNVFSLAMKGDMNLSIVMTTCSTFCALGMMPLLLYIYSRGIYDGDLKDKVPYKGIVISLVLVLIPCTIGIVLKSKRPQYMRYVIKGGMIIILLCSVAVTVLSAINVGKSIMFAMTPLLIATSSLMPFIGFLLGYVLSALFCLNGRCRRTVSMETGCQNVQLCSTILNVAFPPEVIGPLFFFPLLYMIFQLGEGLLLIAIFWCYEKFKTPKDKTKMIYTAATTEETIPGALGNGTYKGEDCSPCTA

[3] = test system: HepG2 cells; experiment: In vitro ROS assay; assay type: cell-based, human; details: nominal media concentrations up to 200 μM, 1 h or 24 h
[4] = test system: TAK-875-treated patients; details: cited from earlier work; for patients with ALT elevations > 3× ULN: clinical
[5] = test system: primary human hepatocytes; details: ref Wolenski et al., 2017; cited from earlier work
[6] = test system: HepG2 cells; details: ref Otieno et al., 2018, cited from earlier work; for effect on OCR / basal respiration: HepG2 cells
[7] = ref Wolenski et al., 2017; cited from earlier work
[8] = rat; ref unpublished data; cited from earlier work
[9] = test system: patients with T2D; details: Phase II clinical trials, ref Kaku et al., 2015; cited from earlier work

human BSEP ABC transporter, sequence (O95342 whole entry): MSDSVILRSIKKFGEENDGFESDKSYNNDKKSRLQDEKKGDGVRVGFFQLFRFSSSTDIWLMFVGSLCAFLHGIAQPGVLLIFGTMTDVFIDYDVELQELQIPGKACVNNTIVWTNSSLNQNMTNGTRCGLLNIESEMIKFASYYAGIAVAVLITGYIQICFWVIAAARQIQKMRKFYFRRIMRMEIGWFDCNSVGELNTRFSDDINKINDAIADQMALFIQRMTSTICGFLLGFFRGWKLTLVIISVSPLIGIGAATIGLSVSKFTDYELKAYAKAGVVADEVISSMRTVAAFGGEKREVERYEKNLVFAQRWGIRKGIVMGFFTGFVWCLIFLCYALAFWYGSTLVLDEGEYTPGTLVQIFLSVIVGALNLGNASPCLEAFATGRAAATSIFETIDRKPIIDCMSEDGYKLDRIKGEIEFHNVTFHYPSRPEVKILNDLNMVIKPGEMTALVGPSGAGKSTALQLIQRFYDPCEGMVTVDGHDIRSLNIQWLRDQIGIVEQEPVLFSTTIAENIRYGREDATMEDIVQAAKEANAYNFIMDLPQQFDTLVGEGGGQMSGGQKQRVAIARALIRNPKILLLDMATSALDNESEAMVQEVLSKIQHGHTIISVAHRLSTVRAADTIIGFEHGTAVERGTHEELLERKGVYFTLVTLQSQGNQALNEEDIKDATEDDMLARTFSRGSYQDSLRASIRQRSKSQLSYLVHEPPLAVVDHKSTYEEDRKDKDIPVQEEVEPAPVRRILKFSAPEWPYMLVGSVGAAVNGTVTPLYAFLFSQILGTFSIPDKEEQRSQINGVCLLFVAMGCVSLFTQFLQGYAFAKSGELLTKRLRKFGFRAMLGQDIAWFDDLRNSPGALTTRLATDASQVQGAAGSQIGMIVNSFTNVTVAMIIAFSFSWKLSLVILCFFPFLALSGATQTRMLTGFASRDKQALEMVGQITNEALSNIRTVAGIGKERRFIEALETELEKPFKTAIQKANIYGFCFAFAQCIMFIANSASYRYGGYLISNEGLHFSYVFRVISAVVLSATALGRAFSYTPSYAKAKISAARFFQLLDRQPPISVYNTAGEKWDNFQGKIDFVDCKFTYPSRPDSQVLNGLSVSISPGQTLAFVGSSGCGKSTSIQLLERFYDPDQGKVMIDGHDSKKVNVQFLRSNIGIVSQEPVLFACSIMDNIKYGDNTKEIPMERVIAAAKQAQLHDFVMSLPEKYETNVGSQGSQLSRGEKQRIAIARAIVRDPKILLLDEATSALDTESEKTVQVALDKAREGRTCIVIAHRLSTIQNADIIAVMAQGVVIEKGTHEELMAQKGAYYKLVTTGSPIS

Cc1cc(OCCCS(C)(=O)=O)cc(C)c1-c1cccc(COc2ccc3c(c2)OC[C@H]3CC(=O)O)c1 [TAK-875, fasiglifam]
Ki [1]: 17.2 µM
mode of BSEP inhibition ([1]; based on alpha value, Km and Vmax trends): mixed
BSEP alpha constant for inhibition ([1]; mixed-type inhibition model): 2.172
mode of NTCP inhibition [2]: competitive
ROS production / oxidative stress (DHE fluorescence) [3]: not observed
cases of serious liver injury, incidence ([4]; clinical trials, ref Marcinak et al., 2018): 0.03%
patients with ALT elevations > 3× ULN ([4]; daily doses of 200 mg, ref unpublished data): 4.0%
patients with ALT elevations > 3× ULN ([4]; daily doses ranging from 25 to 50 mg, ref Marcinak et al., 2018): 2.8%
cases of serious liver injury ([4]; in 9139 TAK-875-treated patients, ref Marcinak et al., 2018): 3 cases
effect on oxygen consumption rate (OCR) [5]: reduce the oxygen consumption rate (OCR) in a dose-dependent manner
effect on OCR / basal respiration [6]: dose-dependent reduction in OCR
compound-induced oxidative stress [7]: no evidence of compound-induced oxidative stress was detected; also recorded: not found to be inducers of oxidative stress
concentration in liver versus plasma [8]: roughly equivalent
effect on blood glucose levels and HbA1c [9]: lowered blood glucose levels and glycated hemoglobin (HbA1c)

Cc1cc(OCCCS(C)(=O)=O)cc(C)c1-c1cccc(COc2ccc3c(c2)OC[C@H]3CC(=O)O[C@@H]2O[C@H](C(=O)O)[C@@H](O)[C@H](O)[C@H]2O)c1 [TAK-875-Glu]
effect on oxygen consumption rate (OCR) [5]: reduce the oxygen consumption rate (OCR) in a dose-dependent manner
effect on OCR / basal respiration [6]: no effect on basal respiration
effects on mitochondria [6]: negligible effects on mitochondria
compound-induced oxidative stress [7]: no evidence of compound-induced oxidative stress was detected; also recorded: not found to be inducers of oxidative stress
